Data: ChEMBL document CHEMBL4014339, “Discovery of 1,4-Benzodiazepine-2,5-dione (BZD) Derivatives as Dual Nucleotide Binding Oligomerization Domain Containing 1/2 (NOD1/NOD2) Antagonists Sensitizing Paclitaxel (PTX) To Suppress Lewis Lung Carcinoma (LLC) Growth in Vivo” (J Med Chem, 2017)
Activity calls are given as the source filed them.

Key:
[1] = target: T1, Nucleotide-binding oligomerization domain-containing protein 2 (Homo sapiens, UniProt Q9HC29); experiment: Inhibition of human NOD2 expressed in HEK293 cells assessed as suppression of MDP-stimulated p38 phosphorylation preincubated for 1 hr followed by MDP stimulation measured after 1 hr by Western blot analysis
[2] = target: T2, Nucleotide-binding oligomerization domain-containing protein 1 (Homo sapiens) (UniProt Q9Y239); experiment: Inhibition of NOD1 in human THP1 cells assessed as reduction of C12-iE-DAP-mediated decrease in IkBalpha levels at 1 to 10 uM preincubated for 1 hr followed by C12-iE-DAP addition measured after 45 mins by Western blot analysis; format: cell-based
T2 sequence (whole entry): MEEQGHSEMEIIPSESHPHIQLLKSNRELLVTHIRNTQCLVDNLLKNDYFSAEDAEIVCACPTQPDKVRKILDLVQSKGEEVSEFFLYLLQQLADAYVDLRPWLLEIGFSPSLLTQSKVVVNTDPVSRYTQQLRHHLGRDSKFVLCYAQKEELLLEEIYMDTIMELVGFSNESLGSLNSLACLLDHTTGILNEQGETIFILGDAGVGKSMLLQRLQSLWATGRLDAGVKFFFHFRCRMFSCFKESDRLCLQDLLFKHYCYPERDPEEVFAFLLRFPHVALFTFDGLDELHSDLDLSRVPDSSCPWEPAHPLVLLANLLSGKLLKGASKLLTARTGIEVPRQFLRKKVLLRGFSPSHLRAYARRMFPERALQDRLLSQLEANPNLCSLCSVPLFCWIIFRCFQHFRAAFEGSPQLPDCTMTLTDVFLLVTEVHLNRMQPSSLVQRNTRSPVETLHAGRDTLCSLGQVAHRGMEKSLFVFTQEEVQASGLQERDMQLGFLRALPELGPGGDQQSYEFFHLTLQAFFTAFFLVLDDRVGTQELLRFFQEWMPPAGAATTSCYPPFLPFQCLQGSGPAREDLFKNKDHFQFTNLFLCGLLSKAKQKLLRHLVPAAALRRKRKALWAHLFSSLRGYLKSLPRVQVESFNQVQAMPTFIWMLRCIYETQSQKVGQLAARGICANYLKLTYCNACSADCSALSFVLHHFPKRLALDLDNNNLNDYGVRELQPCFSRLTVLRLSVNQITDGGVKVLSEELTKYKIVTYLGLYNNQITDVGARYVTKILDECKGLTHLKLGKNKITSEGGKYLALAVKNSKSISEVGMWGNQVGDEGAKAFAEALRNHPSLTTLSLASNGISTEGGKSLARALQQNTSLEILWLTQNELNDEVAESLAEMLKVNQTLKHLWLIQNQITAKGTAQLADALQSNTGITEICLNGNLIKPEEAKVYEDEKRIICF
Summary of the method: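 PMA (20 ng/mL, 48 h)-differentiated THP1 macrophages rested 24 h in PMA-free medium, serum-starved (0.1% FBS) overnight, pretreated 1 h with compound, stimulated 45 min with C12-iE-DAP 50 ng/mL. Lysates run on 8% SDS-PAGE, immunoblotted for phospho and total RIP2, p38, JNK, ERK and IκBα.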

[3] = target: T2, Nucleotide-binding oligomerization domain-containing protein 1 (Homo sapiens); experiment: Inhibition of NOD1 in human PBMC-derived macrophages assessed as reduction in C12-iE-DAP-stimulated IL6 mRNA expression preincubated for 1 hr followed by C12-iE-DAP stimulation for 90 mins by RT-qPCR analysis
Summary of the method: (§1)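 Human CD14+ monocytes from donor PBMC, differentiated 7 days with M-CSF 20 ng/mL to macrophages; 1.0 × 10^6 cells pretreated 1 h with compound (final 0.1% DMSO), then C12-iE-DAP 500 ng/mL or MDP 5 μg/mL for 90 min. IL-6/TNF-α mRNA by qRT-PCR, normalized to GAPDH; stimulated response set to 100%.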

[4] = target: T1, Nucleotide-binding oligomerization domain-containing protein 2; experiment: Inhibition of NOD2 in human PBMC-derived macrophages assessed as reduction in MDP-stimulated TNFalpha mRNA expression at 10 uM preincubated for 1 hr followed by MDP stimulation for 90 mins by RT-qPCR analysis
Summary of the method: as §1

Measured: inhibition

T1 sequence (Q9HC29 whole entry, the tested form may be a part): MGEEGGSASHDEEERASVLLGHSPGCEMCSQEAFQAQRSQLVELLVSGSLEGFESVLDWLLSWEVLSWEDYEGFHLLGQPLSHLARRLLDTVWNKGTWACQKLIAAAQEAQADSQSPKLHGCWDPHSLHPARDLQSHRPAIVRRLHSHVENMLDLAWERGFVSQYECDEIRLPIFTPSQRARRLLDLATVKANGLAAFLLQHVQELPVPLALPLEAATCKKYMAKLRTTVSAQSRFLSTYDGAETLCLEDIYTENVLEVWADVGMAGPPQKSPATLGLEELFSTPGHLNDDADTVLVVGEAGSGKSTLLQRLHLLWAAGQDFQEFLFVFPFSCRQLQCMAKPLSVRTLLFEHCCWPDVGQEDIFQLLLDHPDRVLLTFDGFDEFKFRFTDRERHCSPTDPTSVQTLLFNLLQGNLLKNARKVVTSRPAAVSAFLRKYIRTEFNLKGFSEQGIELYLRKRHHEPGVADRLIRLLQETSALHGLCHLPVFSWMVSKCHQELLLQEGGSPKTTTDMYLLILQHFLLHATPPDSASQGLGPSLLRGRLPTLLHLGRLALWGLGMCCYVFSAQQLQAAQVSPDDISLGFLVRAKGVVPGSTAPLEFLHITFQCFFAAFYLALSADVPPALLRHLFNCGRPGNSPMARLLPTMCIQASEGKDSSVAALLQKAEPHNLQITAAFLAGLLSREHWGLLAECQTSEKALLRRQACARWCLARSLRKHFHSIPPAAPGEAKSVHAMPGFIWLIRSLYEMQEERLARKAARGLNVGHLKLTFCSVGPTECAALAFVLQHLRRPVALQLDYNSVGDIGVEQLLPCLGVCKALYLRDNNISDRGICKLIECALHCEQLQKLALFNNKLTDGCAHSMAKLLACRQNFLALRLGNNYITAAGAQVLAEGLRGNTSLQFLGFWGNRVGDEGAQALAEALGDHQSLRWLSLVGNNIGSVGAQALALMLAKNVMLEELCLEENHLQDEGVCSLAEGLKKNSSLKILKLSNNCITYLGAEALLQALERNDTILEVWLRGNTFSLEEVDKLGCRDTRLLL

CCCNC(=O)CC[C@H]1NC(=O)c2cc(Oc3cccc(N(C)C)c3)c(NC(=O)COCc3ccccc3)cc2NC1=O
active: [1] Dose-dependent effect | [2] | [3] Dose-dependent effect | [4]
